Experimental data taken from ChEMBL document CHEMBL2040768, “Synthesis, antimicrobial and cytotoxic activities of sulfone linked bis heterocycles” (Eur J Med Chem, 2012).
In brackets after ≈: the same amount, converted by molar mass. Activity calls are given as the source filed them. No cut-off for these calls is given here.

Legend:
[1] = test system: Staphylococcus aureus; assay: Antibacterial activity against Staphylococcus aureus at 50 ug/ml after 24 hrs by agar well diffusion method; format: functional; settings: for zone of inhibition at 50 µg/mL: read-out: DIZ
Method in brief: (§1)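 Agar well diffusion. Nutrient plates swabbed with 24 h broth culture of the bacterium; 6 mm wells bored and loaded with DMSO solutions of compound (wells at 50 and 100 per well). Chloramphenicol positive control, DMSO negative control. Plates held 37 °C, 24 h; inhibition zone diameter (mm) measured, mean of duplicates.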

[2] = test system: Staphylococcus aureus; assay: Antibacterial activity against Staphylococcus aureus at 100 ug/ml after 24 hrs by agar well diffusion method; format: functional; settings: for zone of inhibition at 100 µg/mL: read-out: DIZ; method in brief: as §1
[3] = test system: Bacillus subtilis; assay: Antibacterial activity against Bacillus subtilis at 50 ug/ml after 24 hrs by agar well diffusion method; format: functional; settings: for zone of inhibition at 50 µg/mL: read-out: DIZ; method in brief: as §1
[4] = test system: Bacillus subtilis; assay: Antibacterial activity against Bacillus subtilis at 100 ug/ml after 24 hrs by agar well diffusion method; format: functional; settings: for zone of inhibition at 100 µg/mL: read-out: DIZ; method in brief: as §1
[5] = test system: Pseudomonas aeruginosa; assay: Antibacterial activity against Pseudomonas aeruginosa at 50 ug/ml after 24 hrs by agar well diffusion method; format: functional; settings: for zone of inhibition at 50 µg/mL: read-out: DIZ; method in brief: as §1
[6] = test system: Pseudomonas aeruginosa; assay: Antibacterial activity against Pseudomonas aeruginosa at 100 ug/ml after 24 hrs by agar well diffusion method; format: functional; settings: for zone of inhibition at 100 µg/mL: read-out: DIZ; method in brief: as §1
[7] = test system: Klebsiella pneumoniae; assay: Antibacterial activity against Klebsiella pneumoniae at 50 ug/ml after 24 hrs by agar well diffusion method; format: functional; settings: for zone of inhibition at 50 µg/mL: read-out: DIZ; method in brief: as §1
[8] = test system: Klebsiella pneumoniae; assay: Antibacterial activity against Klebsiella pneumoniae at 100 ug/ml after 24 hrs by agar well diffusion method; format: functional; settings: for zone of inhibition at 100 µg/mL: read-out: DIZ; method in brief: as §1
[9] = test system: Aspergillus niger; assay: Antifungal activity against Aspergillus niger at 50 ug/ml after 48 hrs by agar well diffusion method; format: functional; settings: for zone of inhibition at 50 µg/mL: read-out: DIZ
Method in brief: (§2)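 Fungal agar well diffusion. Plates swabbed with fungal culture, 6 mm wells filled with DMSO solutions of compound (50 and 100 per well). Ketoconazole positive and DMSO negative controls. Plates incubated 28 °C for 48 h; zone of inhibition diameter (mm) read, average of duplicates.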

[10] = test system: Aspergillus niger; assay: Antifungal activity against Aspergillus niger at 100 ug/ml after 48 hrs by agar well diffusion method; format: functional; settings: for zone of inhibition at 100 µg/mL: read-out: DIZ; method in brief: as §2
[11] = test system: Penicillium chrysogenum; assay: Antifungal activity against Penicillium chrysogenum at 50 ug/ml after 48 hrs by agar well diffusion method; format: functional; settings: for zone of inhibition at 50 µg/mL: read-out: DIZ; method in brief: as §2
[12] = test system: Penicillium chrysogenum; assay: Antifungal activity against Penicillium chrysogenum at 100 ug/ml after 48 hrs by agar well diffusion method; format: functional; settings: for zone of inhibition at 100 µg/mL: read-out: DIZ; method in brief: as §2
[13] = test system: A549; assay: Cytotoxicity against human A549 cells up to 0.2 mM after 72 hrs by MTT assay
[14] = test system: Staphylococcus aureus; assay: Antibacterial activity against Staphylococcus aureus after 24 hrs by broth dilution method; format: functional
Method in brief: (§3)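 Broth dilution MIC. Test samples in DMSO added at increasing concentrations to tubes of nutrient broth cultures, incubated 37 °C for 24 h. Visible turbidity scored against NB control; solvent and no-sample controls included. MIC = lowest concentration preventing visible growth.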

[15] = test system: Bacillus subtilis; assay: Antibacterial activity against Bacillus subtilis after 24 hrs by broth dilution method; format: functional; method in brief: as §3
[16] = test system: Pseudomonas aeruginosa; assay: Antibacterial activity against Pseudomonas aeruginosa after 24 hrs by broth dilution method; format: functional; method in brief: as §3
[17] = test system: Klebsiella pneumoniae; assay: Antibacterial activity against Klebsiella pneumoniae after 24 hrs by broth dilution method; format: functional; method in brief: as §3
[18] = test system: Aspergillus niger; assay: Antifungal activity against Aspergillus niger after 48 hrs by broth dilution method; format: functional
Method in brief: (§4)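 Fungal MIC by broth dilution. Compounds dissolved in DMSO, added at rising concentrations to fungal culture tubes, incubated 28 °C for 48 h. Tubes read for visible turbidity alongside a solvent control; lowest concentration with no visible growth taken as MIC.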

[19] = test system: Penicillium chrysogenum; assay: Antifungal activity against Penicillium chrysogenum after 48 hrs by broth dilution method; format: functional; method in brief: as §4
[20] = test system: Staphylococcus aureus; assay: Bactericidal activity against Staphylococcus aureus after 24 hrs by broth dilution method; format: functional
[21] = test system: Bacillus subtilis; assay: Bactericidal activity against Bacillus subtilis after 24 hrs by broth dilution method; format: functional
[22] = test system: Pseudomonas aeruginosa; assay: Bactericidal activity against Pseudomonas aeruginosa after 24 hrs by broth dilution method; format: functional
[23] = test system: Klebsiella pneumoniae; assay: Bactericidal activity against Klebsiella pneumoniae after 24 hrs by broth dilution method; format: functional
[24] = test system: Aspergillus niger; assay: Fungicidal activity against Aspergillus niger after 48 hrs by broth dilution method; format: functional
[25] = test system: Penicillium chrysogenum; assay: Fungicidal activity against Penicillium chrysogenum after 48 hrs by broth dilution method; format: functional

Row | SMILES | zone of inhibition at 50 µg/mL [1] [mm] | zone of inhibition at 100 µg/mL [2] [mm] | zone of inhibition at 50 µg/mL [3] [mm] | zone of inhibition at 100 µg/mL [4] [mm] | diameter of the inhibition zone (DIZ) [5] | diameter of the inhibition zone (DIZ) [6] | diameter of the inhibition zone (DIZ) [7] | diameter of the inhibition zone (DIZ) [8] | diameter of the inhibition zone (DIZ) [9] | diameter of the inhibition zone (DIZ) [10] | diameter of the inhibition zone (DIZ) [11] | Activity [13] | zone of inhibition at 50 µg/mL [5] [mm] | zone of inhibition at 100 µg/mL [6] [mm] | zone of inhibition at 50 µg/mL [7] [mm] | zone of inhibition at 100 µg/mL [8] [mm] | zone of inhibition at 50 µg/mL [9] [mm] | zone of inhibition at 100 µg/mL [10] [mm] | zone of inhibition at 50 µg/mL [11] [mm] | zone of inhibition at 100 µg/mL [12] [mm] | also measured
1 | O=S(=O)(Cc1nnc(CS(=O)(=O)c2c[nH]cc2S(=O)(=O)c2ccccc2)o1)Nc1ccccc1 | 12 | 14 | 13 | 15 | inactive | inactive | inactive | inactive | inactive | inactive | inactive | inactive |  |  |  |  |  |  |  |  | diameter of the inhibition zone (DIZ) [12]: inactive
2 | Cc1ccc(NS(=O)(=O)Cc2nnc(CS(=O)(=O)c3c[nH]cc3S(=O)(=O)c3ccc(C)cc3)n2N)cc1 | 16 | 18 | 19 | 21 |  |  |  |  |  |  |  | inactive | 13 | 15 | 21 | 23 | 18 | 19 | 18 | 21 | 
3 | O=S(=O)(Cc1nnc(CS(=O)(=O)C2CNN=C2S(=O)(=O)c2ccccc2)o1)Nc1ccccc1 (stereo not given) |  |  |  |  | inactive | inactive | inactive | inactive | inactive | inactive | inactive | inactive |  |  |  |  |  |  |  |  | diameter of the inhibition zone (DIZ) [1]: inactive; diameter of the inhibition zone (DIZ) [2]: inactive; diameter of the inhibition zone (DIZ) [3]: inactive; diameter of the inhibition zone (DIZ) [4]: inactive; diameter of the inhibition zone (DIZ) [12]: inactive
4 | Nn1c(CS(=O)(=O)Nc2ccc(Cl)cc2)nnc1CS(=O)(=O)c1c[nH]cc1S(=O)(=O)c1ccc(Cl)cc1 | 30 | 33 | 29 | 33 |  |  |  |  |  |  |  | inactive | 25 | 28 | 34 | 36 | 32 | 34 | 33 | 36 | MIC [14]: 50 µg/mL (≈ 82.6 µM); MIC [15]: 25 µg/mL (≈ 41.3 µM); MIC [16]: 50 µg/mL (≈ 82.6 µM); MIC [17]: 100 µg/mL (≈ 165 µM); MIC [18]: 25 µg/mL (≈ 41.3 µM); MIC [19]: 50 µg/mL (≈ 82.6 µM); MBC [20]: 200 µg/mL (≈ 330 µM); MBC [21]: 100 µg/mL (≈ 165 µM); MBC [22]: > 200 µg/mL; MBC [23]: > 200 µg/mL; MFC [24]: 100 µg/mL (≈ 165 µM); MFC [25]: > 200 µg/mL
5 | O=S(=O)(Cc1nnc(CS(=O)(=O)c2c[nH]nc2S(=O)(=O)c2ccc(Cl)cc2)s1)Nc1ccc(Cl)cc1 | 27 | 29 | 28 | 31 |  |  |  |  |  |  |  | inactive | 24 | 26 | 30 | 33 | 30 | 32 | 31 | 34 | 
6 | O=S(=O)(Cc1nnc(CS(=O)(=O)c2c[nH]cc2S(=O)(=O)c2ccccc2)s1)Nc1ccccc1 | 15 | 17 | 18 | 20 |  |  |  |  |  |  |  | inactive | 14 | 15 | 20 | 22 | 16 | 18 | 17 | 20 | 
